Laboratory results reported in ChEMBL document CHEMBL1177757, “C(2)-Symmetric azobenzene-amino acid conjugates and their inhibition of Subtilisin Kexin Isozyme-1” (Bioorg Med Chem Lett, 2010).

Assays:
[1] = target: T1, Membrane-bound transcription factor site-1 protease (Homo sapiens, UniProt Q14703); assay: Inhibition of human recombinant soluble Kexin isozyme 1
T1 sequence (Q14703 whole entry): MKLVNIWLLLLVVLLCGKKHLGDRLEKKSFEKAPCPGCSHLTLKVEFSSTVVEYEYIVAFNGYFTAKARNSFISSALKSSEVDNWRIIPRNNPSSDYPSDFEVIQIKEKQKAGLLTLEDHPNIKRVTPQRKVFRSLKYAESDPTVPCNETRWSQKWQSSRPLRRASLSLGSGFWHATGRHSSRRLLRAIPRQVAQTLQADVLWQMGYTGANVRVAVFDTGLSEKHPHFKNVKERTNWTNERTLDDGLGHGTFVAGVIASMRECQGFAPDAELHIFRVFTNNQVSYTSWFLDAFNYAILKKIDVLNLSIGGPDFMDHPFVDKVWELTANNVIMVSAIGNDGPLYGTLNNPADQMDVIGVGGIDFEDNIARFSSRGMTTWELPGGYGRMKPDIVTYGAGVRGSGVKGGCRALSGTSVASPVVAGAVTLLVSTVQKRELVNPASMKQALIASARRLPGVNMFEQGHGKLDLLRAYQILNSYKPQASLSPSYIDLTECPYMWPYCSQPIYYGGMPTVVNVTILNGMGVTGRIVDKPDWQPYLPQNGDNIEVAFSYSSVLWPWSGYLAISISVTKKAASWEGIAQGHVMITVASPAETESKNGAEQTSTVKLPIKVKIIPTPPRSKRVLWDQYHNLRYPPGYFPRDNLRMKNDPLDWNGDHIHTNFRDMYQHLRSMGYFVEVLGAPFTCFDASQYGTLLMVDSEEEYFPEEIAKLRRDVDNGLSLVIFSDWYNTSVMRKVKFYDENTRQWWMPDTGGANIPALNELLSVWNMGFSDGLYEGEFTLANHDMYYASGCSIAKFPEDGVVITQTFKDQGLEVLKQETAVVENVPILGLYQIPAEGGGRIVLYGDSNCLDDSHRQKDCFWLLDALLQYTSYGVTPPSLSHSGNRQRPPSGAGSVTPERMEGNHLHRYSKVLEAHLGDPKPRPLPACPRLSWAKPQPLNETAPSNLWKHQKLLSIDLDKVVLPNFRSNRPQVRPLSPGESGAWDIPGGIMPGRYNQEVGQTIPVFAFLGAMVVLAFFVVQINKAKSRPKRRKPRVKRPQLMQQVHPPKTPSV
In short: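 Recombinant soluble human SKI-1 (activity normalized to 10 pmol Abz-peptide released per µL per h, 37 °C). Only the E-form was tested, at varying concentrations, with quenched fluorogenic Abz-Q-GPC251–263-Tyx substrate in Tris/Mes/2 mM CaCl2 buffer at 37 °C. RFU (ex 320/em 420 nm) were read from 0–6 h and converted to cleavage rates. Ki came from Dixon plots at 0.1, 0.05 and 0.025 mM substrate.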

[2] = Chemical stability assessed as half life of degradation; type: physicochemical
In short: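 Z-isomer formed by long-wavelength UV irradiation, then its thermal reisomerization to the E-form followed. First-order rate constant (h⁻¹) and Z-isomer half-life (h) derived.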

Structure (SMILES)	Ki [1]	half-life [2]
O=C(O)CNC(=O)COc1ccccc1/N=N/c1ccccc1OCC(=O)NCC(=O)O	265 µM	–
O=C(COc1ccccc1/N=N/c1ccccc1OCC(=O)N[C@@H](Cc1ccccc1)C(=O)N[C@@H](Cc1ccccc1)C(=O)O)N[C@@H](Cc1ccccc1)C(=O)N[C@@H](Cc1ccccc1)C(=O)O	140 µM	–
O=C(COc1ccccc1/N=N/c1ccccc1OCC(=O)NCC(=O)OCc1ccccc1)NCC(=O)OCc1ccccc1	–	77 h
O=C(COc1ccccc1/N=N/c1ccccc1OCC(=O)N[C@@H](Cc1ccccc1)C(=O)N[C@@H](Cc1ccccc1)C(=O)OCc1ccccc1)N[C@@H](Cc1ccccc1)C(=O)N[C@@H](Cc1ccccc1)C(=O)OCc1ccccc1	–	28.9 h
O=C(COc1ccccc1/N=N/c1ccccc1OCC(=O)N[C@@H](Cc1ccccc1)C(=O)O)N[C@@H](Cc1ccccc1)C(=O)O	225 µM	–

Continued by falling Ki [1], values first:

Ki [1]	half-life [2]	Structure (SMILES)
125 µM	31.5 h	CC(C)[C@H](NC(=O)COc1ccccc1/N=N/c1ccccc1OCC(=O)N[C@H](C(=O)OCc1ccccc1)C(C)C)C(=O)OCc1ccccc1
75 µM	–	CC(C)[C@H](NC(=O)COc1ccccc1/N=N/c1ccccc1OCC(=O)N[C@H](C(=O)O)C(C)C)C(=O)O
11.8 µM	69.3 h	O=C(COc1ccccc1/N=N/c1ccccc1OCC(=O)N[C@@H](Cc1ccccc1)C(=O)OCc1ccccc1)N[C@@H](Cc1ccccc1)C(=O)OCc1ccccc1
